The results in this text go back to ChEMBL document CHEMBL1150073, “Cytotoxic cyclolignans from Koelreuteria henryi” (J Nat Prod, 1994).

pIC50: −log10 of the molar value. ≈ marks a conversion by molar mass, not a printed value.

What is called pIC50 is −log10 of the IC50, conventionally taken in molar units. A low value points to a large IC50.

In one assay the test system is HT-29. Put plainly: Cytotoxicity against human HT-29 cells by MTT assay. The format is functional. The following applies: for EC50: Homo sapiens, HT-29, read-out: ED50 (the source's name). Summed up:
(§1)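 Human solid tumour lines tested at the Purdue Cancer Center cell culture laboratory using a standard MTT viability method, with adriamycin run as the control substance.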
In general terms: Formazan colour is commonly taken as a measure of viable cells.

The next assay has as its system SK-MEL-5. Put plainly: Cytotoxicity against human SK-MEL-5 cells by MTT assay. The format is functional. The following applies: for EC50: Homo sapiens, SK-MEL-5, read-out: ED50 (the source's name). Summed up: as §1
The nature of assay [1]: Inhibition of bovine brain tubulin polymerization by turbidity assay. The arrangement: species or system Bos taurus. The essentials:
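Microtubule protein isolated from bovine brain, 1 mg/ml, with 1 mM GTP and graded inhibitor concentrations. Turbidity increase read at 340 nm over 30 min at 37°. Positive control contained MTP plus GTP; negative control contained MTP only.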

In a further assay the test system is SK-OV-3. Put plainly: Cytotoxicity against human SKOV3 cells by MTT assay. The class given is functional. Conditions: for EC50: Homo sapiens, SK-OV-3, read-out: ED50 (the source's name). The essentials:
as §1

The next assay concerns A-431. Put plainly: Cytotoxicity against human A431 cells by MTT assay. The class given is functional. Conditions: for EC50: Homo sapiens, A-431, read-out: ED50 (the source's name). The essentials:
as §1

For another assay, the system named is A498. Put plainly: Cytotoxicity against human A498 cells by MTT assay. The class given is functional. Conditions: for EC50: Homo sapiens, A498, read-out: ED50 (the source's name). Summed up: as §1
A further assay has as its system PC-3. In words: Cytotoxicity against human PC3 cells by MTT assay. The class given is functional. The following applies: for EC50: Homo sapiens, PC-3, read-out: ED50 (the source's name). The essentials: as §1
A short description of assay [2]: Inhibition of bovine brain tubulin polymerization by sedimentation assay. The arrangement: species or system Bos taurus. Summed up:
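Microtubule protein from bovine brain (1 mg/ml) with 1 mM GTP and varying inhibitor levels, incubated 30 min at 37°. Microtubules pelleted at 100,000 g for 5 min. Supernatant protein measured by BCA. Sedimented protein calculated relative to the positive control (MTP+GTP) and negative control (MTP alone).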

The next assay relates to MCF7. Put plainly: Cytotoxicity against human MCF7 cells by MTT assay. The format is functional. Conditions: for EC50: Homo sapiens, MCF7, read-out: ED50 (the source's name). The essentials:
as §1

In the next assay the test system is A549. Put plainly: Cytotoxicity against human A549 cells by MTT assay. The class given is functional. Conditions: for EC50: Homo sapiens, A549, read-out: ED50 (the source's name). The essentials:
as §1

Turning to `COc1cc(-c2c3c(cc4cc5c(cc24)OCO5)COC3=O)cc2c1OCO2`, the EC50 with HT-29 turned out to be 0.29 µg/mL (≈ 0.767 µM); in the assay with SK-MEL-5, 0.0035 µg/mL (≈ 0.00925 µM); in the assay on SK-OV-3, 6.7 ng/mL (≈ 0.0177 µM); in the assay on A-431, 0.18 µg/mL (≈ 0.476 µM); in the assay with A498, 0.078 µg/mL (≈ 0.206 µM); in the assay with PC-3, 0.15 µg/mL (≈ 0.396 µM). The EC50 in the assay with MCF7 was determined as 9.7 µg/mL (≈ 25.6 µM); with A549, 0.049 µg/mL (≈ 0.13 µM). Also, the pIC50 in assay [1] was 5.30; in assay [2], 4.70.

For `COc1cc([C@@H]2c3cc4c(cc3C[C@H]3COC(=O)[C@H]32)OCO4)cc2c1OCO2`, the EC50 with HT-29 was 0.1 µg/mL (≈ 0.262 µM); with SK-MEL-5 it was 0.77 µg/mL (≈ 2.01 µM); in the assay on SK-OV-3 it was 832 ng/mL (≈ 2.18 µM); with A-431 it was 0.96 µg/mL (≈ 2.51 µM); in the assay on A498 it was 0.76 µg/mL (≈ 1.99 µM); with PC-3 it was 3.1 µg/mL (≈ 8.11 µM). Further, the results for the EC50 with MCF7 and in the assay on A549 were 4.1 µg/mL (≈ 10.7 µM) and 0.46 µg/mL (≈ 1.2 µM), respectively. Further, the pIC50 was 4.40 in assay [1] and 4.35 in [2].

On to `COc1cc([C@@H]2c3cc4c(cc3C[C@H]3COC(=O)[C@@H]32)OCO4)cc2c1OCO2` [AUSTROBAILIGNAN 1], for which the ED50 in the assay on HT-29 is 3.7 ×10⁻⁶ ug/ml; in the assay on SK-MEL-5, 3 ×10⁻⁷ ug/ml; in the assay on SK-OV-3 it was 2.7 ×10⁻⁶ ug/ml; in the assay with A-431, 3.6 ×10⁻⁶ ug/ml; in the assay on A498, 3.2 ×10⁻⁶ ug/ml; with PC-3, 3.3 ×10⁻⁶ ug/ml. The values for the ED50 with MCF7 and in the assay with A549 were 5.2 ×10⁻⁵ ug/ml and 3.9 ×10⁻⁶ ug/ml, respectively. Also, the pIC50 was 6.10 in assay [1] and 6.00 in assay [2].

As to `COc1cccc2c1C(=O)c1c(O)c3c(c(O)c1C2=O)C[C@@](O)(C(=O)CO)C[C@@H]3O[C@H]1C[C@H](N)[C@H](O)[C@H](C)O1` [DOXORUBICIN], the ED50 is reported as 5.6 ×10⁻⁴ ug/ml in the assay on HT-29, 2.8 ×10⁻⁴ ug/ml in the assay on SK-MEL-5 and 3.1 ×10⁻⁴ ug/ml in the assay on A549. Further, the EC50 worked out at 2.5 ng/mL (≈ 0.0046 µM) in the assay with SK-OV-3; 0.012 µg/mL (≈ 0.0221 µM) in the assay with A-431; 0.0032 µg/mL (≈ 0.00589 µM) with A498; 0.01 µg/mL (≈ 0.0184 µM) in the assay with PC-3; 0.02 µg/mL (≈ 0.0368 µM) in the assay on MCF7.

Consider `COc1cc([C@@H]2c3cc4c(cc3[C@H](O)[C@H]3COC(=O)[C@H]23)OCO4)cc(OC)c1OC` [PODOFILOX], for which the ED50 turned out to be 4.7 ×10⁻⁸ ug/ml with HT-29; 4.1 ×10⁻⁸ ug/ml with SK-MEL-5; 4.2 ×10⁻⁵ ug/ml in the assay with SK-OV-3; 1.1 ×10⁻⁶ ug/ml with A-431; 3.4 ×10⁻⁷ ug/ml in the assay on A498; 1.2 ×10⁻⁷ ug/ml in the assay with PC-3. The ED50 with MCF7 worked out at 1.1 ×10⁻⁶ ug/ml; with A549 it was 7.7 ×10⁻⁸ ug/ml. Also, the negative-log IC50 (pIC50) was 6.22 in assay [1] and 6.00 in assay [2].
